Data taken from publication PMC8901509 (Clinical Drug Investigation, 2021).
Where two headings read alike, the source gives them in different places.

Experiments:
[1] = cited from earlier work
[2] = anticipated therapeutic dose range of 5–25 mg; cited from earlier work
[3] = test system: glycine transporter-1 (GlyT1); settings: human; dose-dependent; cited from earlier work
[4] = Study 2: safety and tolerability; type: in vivo, human
Method in brief: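 Healthy males, sitting, given a single oral 25 mg dose of [14C]-labelled plus unlabelled drug as a solution after an overnight fast. Safety from physical examination (AEs), safety laboratory parameters, 12-lead ECG and vital signs (pulse rate, blood pressure). Investigators graded severity and drug relatedness.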

[5] = Study 1: safety and tolerability; type: in vivo, human
Method in brief: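 Healthy males given a single oral 25 mg tablet followed 4 h later by a 15-min IV [14C]-microtracer infusion. Medical surveillance for 24 h post-dose. AEs recorded continuously from screening to end-of-trial visit (Days 12–15). Assessment by physical examination, safety laboratory parameters, 12-lead ECG and vital signs (pulse rate, blood pressure).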

[6] = Study 2: metabolite radioprofiling in plasma, urine and feces; type: in vivo, human
Method in brief: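 Single oral 25 mg [14C]-labelled solution to healthy males. Plasma (to 168 h), urine and daily feces profiled by HPLC radiochromatography with fractionation and solid scintillation counting. Identification by LC/MS with accurate mass, positive and negative ion CID MS/MS; tentative unless matched to an authentic standard. Peaks < 20 cpm height below quantitation limit.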

[7] = multiple oral doses of itraconazole; cited from earlier work
[8] = type: in vivo; settings: human, plasma, po, 25 mg, t½, oral 25 mg solution, gMean (gCV%)
Method in brief: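 Healthy males, overnight fast (≥ 10 h), sitting; single oral 25 mg dose of [14C]-labelled/unlabelled mixture as 12.5 mL solution (2 mg/mL) with 240 mL water, planned 3.7 MBq; no food ≥ 4 h. Venous blood 5–8 mL per time point; plasma frozen ~−20 °C within 60 min. Cmax, AUC0–tz, AUC0–∞, tmax, t1/2 for parent, three metabolites and total radioactivity.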

[9] = test system: glycine transporter-1 (GlyT1); settings: rat; dose-dependent; cited from earlier work
[10] = cited from earlier work; remark: listed apart in the source
[11] = type: in vivo, human; settings: gMean dose-normalized maximum plasma concentration
Method in brief: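 Healthy males, overnight fast (≥ 10 h); single oral 25 mg film-coated tablet with water, fasted ≥ 4.5 h; at 4 h, 15-min IV infusion of 30 µg (3 µg [14C]-labelled, 0.011 MBq, plus 27 µg unlabelled). Plasma sampled −2 to 168 h (unlabelled) or 3–168 h (labelled), stored ~−20 °C. Unlabelled drug by validated LC/MS, labelled by AMS. Dose-normalized gMean ratio via mixed-effects ANOVA, two-sided 90% CI.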

SMILES: C[C@@H](Oc1ccc(S(C)(=O)=O)cc1C(=O)N1C[C@@H]2C[C@]2(c2cc(C(F)(F)F)on2)C1)C(F)(F)F [BI 425809]
- Biopharmaceutics Classification System class [1]: Class II
- permeability [1]: high
- tolerability [2]: generally well tolerated
- levels of glycine in cerebral spinal fluid (CSF) [3]: increased
- Total with on-treatment adverse events, % ([4]; 6 subjects): 83.3%
- AEs considered severe or drug related by the investigators ([4]; study 2): none
- SAEs, AEs leading to discontinuation, AEs of special interest ([4]; study 2): No SAEs
- tolerability ([4]; study 2, single 25 mg dose): generally well tolerated
- participants reporting at least one treatment-emergent AE ([5]; of six participants): 50.0%
- intensity of treatment-emergent AEs ([5]; study 1): mild intensity
- serious AEs, AEs leading to discontinuation, AEs of special interest ([5]; study 1): no serious AEs reported
- tolerability ([5]; study 1, oral 25 mg): generally well tolerated
- % of Dose Administrated; % of the radioactive dose ([6]; Average, feces radioprofiling): < 1%
- Plasma (%AUC0-168h), % [14C]; % of total plasma radioactivity ([6]; Average, plasma radioprofiling): 41.0%
- % of total radioactivity in feces ([6]; feces radioprofiling): < 1%
- gMean ratio of Cmax with co-administration of itraconazole [7]: 116.1%
- half-life [8]: ~50 h
- levels of glycine in cerebral spinal fluid (CSF) [9]: increased
- adjusted gMean ratio for AUC0–tz, tablet fasted vs. oral solution fasted ([10]; 25 mg tablet vs 25 mg solution): 80.5%
- adjusted gMean ratio for Cmax, tablet fasted vs. oral solution fasted ([10]; 25 mg tablet vs 25 mg solution): 50.0%
- adjusted gMean ratio AUC0–tz, high-fat/high-calorie meal versus 10-h fasted ([10]; 25 mg tablet): 125.9%
- adjusted gMean ratio Cmax, high-fat/high-calorie meal versus 10-h fasted ([10]; 25 mg tablet): 142.1%
- Cmax,norm lower after oral administration versus IV dose [11]: approximately 80%
